The results in this text go back to ChEMBL document CHEMBL1765038, “Cytotoxic and anti-inflammatory cembranoids from the Vietnamese soft coral Lobophytum laevigatum” (Bioorg Med Chem, 2011).

Data set [1] relates to HL-60. Kind of data set: Cytotoxicity against human HL60 cells by MTT assay. The class given is functional, cell-based. An outline of the steps:
(§1)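 MTT colorimetric assay on human cancer cell lines (leukemia HL-60, lung A549, colon HCT-116, breast MCF-7) obtained from the Korea Cell Line Bank; values reported as IC50.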
(Tetrazolium assays rely on reduction of a dye to a coloured formazan, in cell work by metabolically active cells.)

Data set [2] has as its system MCF7. The data set can be described thus: Cytotoxicity against human MCF7 cells by MTT assay. The class given is functional, cell-based. An outline of the steps: as §1
The test system of data set [3] is HCT-116. The data set can be described thus: Cytotoxicity against human HCT116 cells by MTT assay. The class given is functional, cell-based. An outline of the steps:
as §1

Data set [4] has as its system A549. The data set can be described thus: Cytotoxicity against human A549 cells by MTT assay. The class given is functional, cell-based. The gist of the method:
as §1

In data set [5] the test system is HepG2. Kind of data set: Inhibition of NF-kappaB-induced iNOS mRNA expression in TNF-alpha-stimulated human HepG2 cells at 1 to 9 uM pretreated for 1 hr by RT-PCR. The class given is cell-based. An outline of the steps: (§2)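 Hep-G2 cells pretreated with or without compound for 1 h, then exposed to 10 ng/mL TNFα for 6 h. Total mRNA isolated from cell pellets. COX-2 and iNOS transcripts quantified by RT-PCR, with primer specificity checked by gel electrophoresis and melting-curve analysis.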

Data set [6] concerns HepG2. The data set can be described thus: Inhibition of NF-kappaB-induced COX2 mRNA expression in TNF-alpha-stimulated human HepG2 cells at 1 to 9 uM pretreated for 1 hr by RT-PCR. The class given is cell-based. The gist of the method:
as §2

A short description of data set [7]: Inhibition of TNF-alpha-induced NF-kappaB transcriptional activity in human HepG2 cells pretreated for 1 hr by luciferase reporter gene assay. The class given is cell-based. An outline of the steps:
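Hep-G2 cells seeded at 2 × 10^5 per well, grown 24 h, then transfected (Lipofectamine LTX) with a firefly luciferase reporter under a minimal CMV promoter with tandem NF-κB response elements. Cells pretreated 1 h with vehicle (DMSO) or compound (0.1, 1, 10 µM), then 10 ng/mL TNFα for 1 h. Lysates read for luminescence. Unstimulated cells as negative control, PDTC 10 µM as positive control. Mean ± SD, n = 6; IC50 derived.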
Background: Reporter assays use an easily measured gene product as a stand-in for the process of interest.

Data set [8] has as its system HepG2. The data set can be described thus: Cytotoxicity against human HepG2 cells at 0.1 to 10 uM. The class given is cell-based. To be noted: hepg2, 10 µM. An outline of the steps: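 Hep-G2 viability measured by MTT assay at the concentrations used in the NF-κB reporter and mRNA experiments.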

Active and inactive are the calls of the source. The calls are words filed in the database; no cut-off is given here.

As a reminder, the IC50 is the concentration needed to halve the response being measured. In the case of `COC(=O)[C@]12CC(=O)[C@H](C(C)C)CC(=O)[C@H](C)CCC[C@H](C)CC(=O)[C@H]1CC(C)=C1C[C@H](OC(C)=O)[C@](C)(O)[C@H]3CC[C@@](C)(O)[C@H](CC/C(C)=C/[C@@H]12)O3` [NYALOLIDE], the half-maximal inhibitory concentration (IC50) in data set [1] turned out to be 28.1 µM; in data set [2], 35.5 µM; in data set [3], 17.5 µM; in data set [4] it was 28.7 µM.
Regarding `C=C1CO[C@H]2/C=C(\C)CC[C@@H]3O[C@]3(C)CC/C=C(\C)CC[C@@]12O` [LAEVIGATOL B], the inhibition entry in data set [5] and in data set [6] was “Dose-dependent effect” each time. For the same compound, the outcome in data set [1], in data set [2], in data set [3] and in data set [4] was inactive. The IC50 in data set [7] is 9.7 µM. The Activity result in data set [8] is given as “Non-toxic”.
Regarding `COC(=O)[C@@]12CC(=O)[C@@H](C(C)C)CC(=O)[C@@H](C)CCC[C@@H](C)CC(=O)[C@@H]1CC(C)=C1[C@@H]3C[C@@](C)(O)[C@H](CC[C@@H](C)C(=O)CC/C(C)=C/[C@H]12)O3` [METHYL TORTUOATE B], the inhibition result in data set [5] and in data set [6] was “Dose-dependent effect” throughout. Further, the IC50 in data set [1] was 25.8 µM; in data set [2] it was above 40 µM; in data set [7], 6.7 µM; in data set [3], 19.7 µM; in data set [4], 24.4 µM. The Activity entry in data set [8] is “Non-toxic”.
As to `COC(=O)[C@@]12CC(=O)[C@@H](C(C)C)CC(=O)[C@@H](C)CCC[C@@H](C)CC(=O)C1CC(C)=C1C2/C=C(\C)CCC2OC(CC[C@]2(C)OC(C)=O)[C@](C)(O)C[C@H]1O` (stereo partly drawn) [XIMAOLIDE F], the inhibition result in data set [5] and in data set [6] was “Dose-dependent effect” in each case. Besides, the IC50 in data set [1] is 9 µM; in data set [2] it was above 40 µM; in data set [7], 6.9 µM; in data set [3] it was 16.4 µM; in data set [4], 28.4 µM. The Activity result in data set [8] is “Non-toxic”.
For `CC1=C2CC/C(C)=C/CC[C@@]3(C)O[C@H]3CC[C@](C)(O)/C=C/2OC1=O`, the result in data set [1], in data set [2], in data set [3] and in data set [4] was inactive.
`COC(=O)/C1=C\C=C(\C(C)C)CCC2=CCC[C@](C)(OC2=O)[C@@H](OC(C)=O)CC1` [EMBLIDE]: the half-inhibitory concentration (IC50) in data set [1] is 38.8 µM; in data set [2], above 40 µM; in data set [3] it was above 40 µM; in data set [4], above 40 µM.
On to `C/C1=C\[C@@H]2O[C@@H](O)[C@@]3(C)O[C@@]23CC/C(C)=C/CC[C@@]2(C)O[C@H]2CC1` [LAEVIGATOL A], for which the inhibition result in data set [5] and in data set [6] was “Dose-dependent effect” throughout. Also, the result in data set [1], in data set [2], in data set [3] and in data set [4] was inactive. For the same compound, the IC50 in data set [7] was 9.4 µM. Further, the Activity result in data set [8] is listed as “Non-toxic”.
Consider `C/C1=C/[C@]2(O)OC[C@@]3(C)O[C@]32CC[C@](C)(O)/C=C/C[C@@](C)(O)[C@@H](O)CC1`, for which the result in data set [1], in data set [2], in data set [3] and in data set [4] was inactive.
As for `CC1=C2CC/C(C)=C/CC[C@]3(C)O[C@H]3CC/C(C)=C/[C@@H]2OC1=O` [SARCOPHINE], the IC50 in data set [1] was 34.7 µM; in data set [2], above 40 µM; in data set [3], above 40 µM; in data set [4], above 40 µM.
In the case of `O=C1c2c(O)ccc(O)c2C(=O)c2c(NCCNCCO)ccc(NCCNCCO)c21` [MITOXANTRONE], the IC50 in data set [1] was 7.9 µM; in data set [3], 7.2 µM.
`C/C1=C\[C@]2(O)OC[C@@]3(C)O[C@]32CC[C@](C)(O)/C=C/C[C@@]2(C)O[C@H]2CC1`: the outcome in data set [1], in data set [2], in data set [3] and in data set [4] was inactive.
